Test system: Murine stromal cell line
Experiment: In vitro ability to induce a hematopoietic synergistic factor from a murine stromal cell line at 0.10 ug/mL; Not Detected
Type: functional, cell-based
Settings: Mus musculus
Method in brief: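 Murine stromal cell line C6.4 exposed to test compounds at 0.10, 1.0 and 10.0 µg/mL. Stromal supernatants then assayed for induced hematopoietic synergistic factor (HSF) activity in a murine bone marrow CFU-GM colony assay. Reference peptide included in every assay at 1.0 µg/mL as positive control.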

SMILES: O=C(CCNC(=O)[C@H](CO)NC(=O)c1ccc[nH]1)Nc1ccc(NC(=O)CCNC(=O)[C@H](CO)NC(=O)c2ccc[nH]2)cc1
- HSF release: Not detected

— ChEMBL document CHEMBL1133421, “Novel peptidomimetic hematoregulatory compounds” (2000)
